Measured values of several laboratories.
Protocols differ between the studies behind these lines.
HLA class I histocompatibility antigen, A alpha chain: HLA class I histocompatibility antigen, A alpha chain (Homo sapiens, UniProt P04439)
BACE1: Beta-secretase 1 (BACE1, Homo sapiens, UniProt P56817)

SMILES | target | assay | measurement | value
CSCC[C@H](NC(=O)[C@@H](N)CCCNC(=N)N)C(=O)N[C@@H](Cc1ccccc1)C(=O)NCC(=O)N1CCC[C@H]1C(=O)N[C@H](C(=O)N[C@@H](CCC(N)=O)C(=O)N[C@H](C(=O)N[C@@H](Cc1ccc(O)cc1)C(=O)O)[C@@H](C)O)C(C)C | HLA class I histocompatibility antigen, A alpha chain | cell-free assay | IC50 | 45 nM
CCOC(=O)c1ccc(OC(=O)CCCCCN=C(N)N)cc1 | Transmembrane protease serine 6 (Homo sapiens, UniProt Q8IU80) | enzyme activity, inhibitor | IC50 | 412 nM
CSCC[C@H](NC(=O)[C@@H](N)CCCCN)C(=O)N[C@@H](Cc1c[nH]c2ccccc12)C(=O)NCC(=O)N[C@@H](CCCCN)C(=O)N1CCC[C@H]1C(=O)N[C@@H](CCSC)C(=O)N[C@H](C(=O)N[C@@H](Cc1ccccc1)C(=O)O)[C@@H](C)O | HLA class I histocompatibility antigen, A alpha chain | cell-free assay | IC50 | 213 nM
C=CCOc1ccc(C(=O)/C=C/c2ccc(OC)cc2)c(OS(=O)(=O)c2ccc(OC)cc2)c1I | BACE1 | enzyme activity, inhibitor, fluorescence | IC50 | 18200 nM
CCCC[C@H](NC(C)=O)C(=O)N[C@H]1CC(=O)NCCCC[C@@H](C(=O)N2CCC[C@@H]2C(=O)N[C@@H](C(=O)N2CCC[C@@H]2C(N)=O)C(C)C)NC(=O)[C@H](Cc2c[nH]c3ccccc23)NC(=O)[C@H](CCCNC(=N)N)NC(=O)[C@@H](Cc2ccccc2)NC(=O)[C@@H]2CCCN2C1=O | Melanocortin receptor 3 (MC3R, Homo sapiens, UniProt P41968) | cAMP, agonist | EC50 | > 1000 nM
COc1cc(C(F)(F)F)c(OC)cc1C1CCCNC1 (stereo not shown) | 5-hydroxytryptamine receptor 2C (Htr2c, Mus musculus, UniProt P34968) | G protein activation, agonist, BRET | EC50 | 30.9 nM
C=CCOc1ccc(C(=O)/C=C/c2cccc(F)c2)c(OS(=O)(=O)c2ccc(F)cc2)c1I | BACE1 | enzyme activity, inhibitor, fluorescence | IC50 | 27800 nM
COc1cc2c(cc1OC)CN(CCc1ccc(NC(=O)c3cccc4c(=O)c5cccc(OC)c5[nH]c34)cc1)CC2 | D(2) dopamine receptor (DRD2, Homo sapiens, UniProt P14416) | cell-free assay | Ki | 943 nM
C=CCOc1ccc(C(=O)/C=C/c2ccc(OC)cc2)c(OS(=O)(=O)c2ccccc2[N+](=O)[O-])c1I | BACE1 | enzyme activity, inhibitor, fluorescence | IC50 | 23900 nM
CC[C@H](C)[C@H](NC(=O)[C@@H](N)CCCNC(=N)N)C(=O)N[C@@H](Cc1ccc(O)cc1)C(=O)NCC(=O)N1CCC[C@H]1C(=O)N1CCC[C@H]1C(=O)N[C@@H](Cc1c[nH]cn1)C(=O)N[C@@H](CCC(N)=O)C(=O)N[C@@H](Cc1ccccc1)C(=O)O | HLA class I histocompatibility antigen, A alpha chain | cell-free assay | IC50 | 376 nM
